According to ChEMBL document CHEMBL1143592, “N-terminal sugar conjugation and C-terminal Thr-for-Thr(ol) exchange in radioiodinated Tyr3-octreotide: effect on cellular ligand trafficking in vitro and tumor accumulation in vivo” (J Med Chem, 2005):
Values belong to the molecule of their own block, whether it stands above or below them.

Experiments:
Type in all cases: cell-based
[1] = biological target: T1, Somatostatin receptor type 1 (Homo sapiens, UniProt P30872); assay: In vitro inhibition of [125I][Leu8,D-Trp22,Tyr25] somatostatin 28 binding to human somatostatin receptor type 1 expressed in CHO-K1 cells; (n=7)
Outline: (§1)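 Receptor autoradiography on sections of cell membrane pellets from CHO-K1 (sst1, sst5) or CCL39 (sst2–4) cells stably expressing the human subtype. Full displacement of [125I][Leu8,D-Trp22,Tyr25]somatostatin 28 by unlabeled peptide, 0.1–1000 nM, with somatostatin 28 run in parallel as control. IC50 derived by computer-assisted image analysis, quantified against cross-calibrated [125I] tissue standards.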

[2] = biological target: T2, Somatostatin receptor type 3 (Homo sapiens, UniProt P32745); assay: In vitro inhibition of [125I][Leu8,D-Trp22,Tyr25] somatostatin 28 binding to human somatostatin receptor type 3 expressed in CCL39 cells; (n=4); outline: as §1
[3] = biological target: T3, Somatostatin receptor type 4 (Homo sapiens, UniProt P31391); assay: In vitro inhibition of [125I][Leu8,D-Trp22,Tyr25] somatostatin 28 binding to human somatostatin receptor type 4 expressed in CCL39 cells; (n=6)
[4] = biological target: Somatostatin receptor type 5 (Homo sapiens, UniProt P35346); assay: In vitro inhibition of [125I][Leu8,D-Trp22,Tyr25] somatostatin 28 binding to human somatostatin receptor type 5 expressed in CHO-K1 cells; (n=6)
[5] = biological target: T3, Somatostatin receptor type 4; assay: In vitro inhibition of [125I][Leu8,D-Trp22,Tyr25] somatostatin 28 binding to human somatostatin receptor type 4 expressed in CCL39 cells; (n=5)
[6] = biological target: T1, Somatostatin receptor type 1; assay: In vitro inhibition of [125I][Leu8,D-Trp22,Tyr25] somatostatin 28 binding to human somatostatin receptor type 1 expressed in CHO-K1 cells; (n=5)
[7] = biological target: T2, Somatostatin receptor type 3; assay: In vitro inhibition of [125I][Leu8,D-Trp22,Tyr25] somatostatin 28 binding to human somatostatin receptor type 3 expressed in CCL39 cells; (n=5)
[8] = biological target: T1, Somatostatin receptor type 1; assay: In vitro inhibitory concentration against somatostatin receptor type 1 expressed in CHO-K1 cells using [125I][Leu8,D-Trp22,Tyr25] somatostatin 28 as radioligand; (n=2); outline: as §1
[9] = biological target: T3, Somatostatin receptor type 4; assay: In vitro inhibition of [125I][Leu8,D-Trp22,Tyr25] somatostatin 28 binding to human somatostatin receptor type 4 expressed in CCL39 cells; (n=2); outline: as §1
[10] = biological target: T2, Somatostatin receptor type 3; assay: In vitro inhibition of [125I][Leu8,D-Trp22,Tyr25] somatostatin 28 binding to human somatostatin receptor type 3 expressed in CCL39 cells; (n=2); outline: as §1
[11] = biological target: Somatostatin receptor type 2 (Homo sapiens, UniProt P30874); assay: Relative effective concentration against human somatostatin receptor type 2 expressed in CHO cells; (n=3); details: cho
Outline: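 Dual-tracer internalization in CHO cells stably expressing N-terminally tagged hsst2 (90000–120000 cells/well, plated the day before). Acid wash at pH 5 removed surface-bound activity; nonspecific uptake was taken with 5 µM TOC; triplicates. EC50 is expressed relative to [125I]TOC.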

Chain of Somatostatin receptor type 2 (P30874 whole entry): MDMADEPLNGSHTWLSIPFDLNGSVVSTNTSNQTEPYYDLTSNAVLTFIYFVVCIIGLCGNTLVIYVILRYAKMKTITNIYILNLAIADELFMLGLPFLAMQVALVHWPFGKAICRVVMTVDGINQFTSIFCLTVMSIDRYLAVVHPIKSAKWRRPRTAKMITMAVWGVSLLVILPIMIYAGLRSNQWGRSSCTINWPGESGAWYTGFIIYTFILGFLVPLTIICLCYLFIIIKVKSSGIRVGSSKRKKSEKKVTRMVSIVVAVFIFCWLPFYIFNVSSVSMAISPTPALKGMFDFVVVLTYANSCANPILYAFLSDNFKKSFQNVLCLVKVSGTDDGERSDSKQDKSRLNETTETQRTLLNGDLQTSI
T1 sequence (P30872 whole entry): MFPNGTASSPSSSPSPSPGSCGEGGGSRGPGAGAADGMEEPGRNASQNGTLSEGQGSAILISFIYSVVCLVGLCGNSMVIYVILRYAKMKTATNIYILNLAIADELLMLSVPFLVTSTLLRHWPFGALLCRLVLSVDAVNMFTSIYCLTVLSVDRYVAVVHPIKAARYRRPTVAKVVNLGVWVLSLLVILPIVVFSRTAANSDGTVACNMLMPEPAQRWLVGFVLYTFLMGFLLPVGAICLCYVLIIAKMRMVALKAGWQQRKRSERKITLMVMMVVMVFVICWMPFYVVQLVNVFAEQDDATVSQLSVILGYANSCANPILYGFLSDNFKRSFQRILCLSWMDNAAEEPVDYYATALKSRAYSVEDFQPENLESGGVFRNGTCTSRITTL
T3 sequence (P31391 whole entry): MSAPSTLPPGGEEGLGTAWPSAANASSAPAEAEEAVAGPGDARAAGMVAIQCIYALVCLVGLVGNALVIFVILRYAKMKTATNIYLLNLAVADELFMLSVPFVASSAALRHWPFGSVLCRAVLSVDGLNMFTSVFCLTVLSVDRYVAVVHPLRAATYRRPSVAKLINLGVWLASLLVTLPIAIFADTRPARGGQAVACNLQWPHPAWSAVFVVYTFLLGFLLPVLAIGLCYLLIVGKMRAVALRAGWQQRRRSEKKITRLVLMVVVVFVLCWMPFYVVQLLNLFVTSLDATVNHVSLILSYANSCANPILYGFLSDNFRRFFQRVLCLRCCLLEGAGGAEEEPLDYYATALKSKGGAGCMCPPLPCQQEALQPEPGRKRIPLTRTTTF
T2 sequence (P32745 whole entry): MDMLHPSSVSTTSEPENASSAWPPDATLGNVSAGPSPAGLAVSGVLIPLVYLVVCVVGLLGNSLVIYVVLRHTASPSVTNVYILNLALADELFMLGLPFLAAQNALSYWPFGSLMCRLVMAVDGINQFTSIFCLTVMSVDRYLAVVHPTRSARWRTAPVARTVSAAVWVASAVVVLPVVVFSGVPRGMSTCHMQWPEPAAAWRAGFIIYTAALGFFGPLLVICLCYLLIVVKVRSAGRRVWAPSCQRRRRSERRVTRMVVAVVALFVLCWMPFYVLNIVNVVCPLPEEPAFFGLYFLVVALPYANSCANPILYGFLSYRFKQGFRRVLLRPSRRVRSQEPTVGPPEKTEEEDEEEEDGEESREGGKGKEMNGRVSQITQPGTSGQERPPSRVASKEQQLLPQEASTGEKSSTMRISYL
Chain of Somatostatin receptor type 5 (P35346 whole entry): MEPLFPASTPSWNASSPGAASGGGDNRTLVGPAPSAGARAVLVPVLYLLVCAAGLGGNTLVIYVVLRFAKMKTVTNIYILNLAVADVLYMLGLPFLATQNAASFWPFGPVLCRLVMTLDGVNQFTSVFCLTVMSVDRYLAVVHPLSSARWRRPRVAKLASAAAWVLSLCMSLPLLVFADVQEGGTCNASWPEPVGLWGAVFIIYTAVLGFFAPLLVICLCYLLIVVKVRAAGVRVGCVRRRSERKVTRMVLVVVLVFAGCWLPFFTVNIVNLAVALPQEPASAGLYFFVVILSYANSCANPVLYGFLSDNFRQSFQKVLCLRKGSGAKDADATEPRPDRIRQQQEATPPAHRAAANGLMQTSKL

IC50 [1]: > 10000 nM
IC50 [2]: 880 nM
IC50 [3]: > 1000 nM
IC50 [4]: 393 nM
SMILES: C[C@@H](O)[C@@H]1NC(=O)[C@H](CCCCN)NC(=O)[C@@H](Cc2c[nH]c3ccccc23)NC(=O)[C@H](Cc2ccc(O)cc2)NC(=O)[C@@H](NC(=O)[C@@H](Cc2ccccc2)NC(=O)CN2CCN(CC(=O)O)CCN(CC(=O)O)CCN(CC(=O)O)CC2)CSSC[C@@H](C(=O)N[C@H](CO)[C@@H](C)O)NC1=O [EDOTREOTIDE]

IC50 [5]: 729 nM
IC50 [6]: > 1000 nM
IC50 [7]: 186 nM
SMILES: C[C@H](O)[C@@H](CO)NC(=O)[C@@H]1CSSC[C@H](NC(=O)[C@H](N)Cc2ccccc2)C(=O)N[C@@H](Cc2ccc(O)c(I)c2)C(=O)N[C@H](Cc2c[nH]c3ccccc23)C(=O)N[C@@H](CCCCN)C(=O)N[C@@H]([C@@H](C)O)C(=O)N1

IC50 [8]: > 1000 nM
IC50 [9]: 346 nM
IC50 [10]: 330 nM
SMILES: C[C@H](O)[C@@H](CO)NC(=O)[C@@H]1CSSC[C@H](NC(=O)[C@H](N)Cc2ccccc2)C(=O)N[C@@H](Cc2ccc(O)cc2)C(=O)N[C@H](Cc2c[nH]c3ccccc23)C(=O)N[C@@H](CCCCN)C(=O)N[C@@H]([C@@H](C)O)C(=O)N1

EC50 [11]: 2.13 nM
SMILES: C[C@@H](O)[C@H](NC(=O)[C@@H]1CSSC[C@H](NC(=O)[C@@H](Cc2ccccc2)NC[C@]2(O)OC[C@H](O)[C@@H](O[C@@H]3O[C@@H](CO)[C@@H](O)[C@H](O)[C@@H]3O)[C@@H]2O)C(=O)N[C@@H](Cc2ccc(O)c([123I])c2)C(=O)N[C@H](Cc2c[nH]c3ccccc23)C(=O)N[C@@H](CCCCN)C(=O)N[C@@H]([C@@H](C)O)C(=O)N1)C(=O)O

EC50 [11]: 1 nM
SMILES: C[C@@H](O)[C@H](CO)NC(=O)[C@@H]1CSSC[C@H](NC(=O)[C@H](N)Cc2ccccc2)C(=O)N[C@@H](Cc2ccc(O)c([125I])c2)C(=O)N[C@H](Cc2c[nH]c3ccccc23)C(=O)N[C@@H](CCCCN)C(=O)N[C@@H]([C@@H](C)O)C(=O)N1

EC50 [11]: 1.81 nM
SMILES: C[C@@H](O)[C@H](NC(=O)[C@@H]1CSSC[C@H](NC(=O)[C@@H](Cc2ccccc2)NC[C@]2(O)OC[C@H](O)[C@@H](O[C@@H]3O[C@@H](CO)[C@@H](O[C@@H]4O[C@@H](CO)[C@@H](O)[C@H](O)[C@@H]4O)[C@H](O)[C@@H]3O)[C@@H]2O)C(=O)N[C@@H](Cc2ccc(O)c([123I])c2)C(=O)N[C@H](Cc2c[nH]c3ccccc23)C(=O)N[C@@H](CCCCN)C(=O)N[C@@H]([C@@H](C)O)C(=O)N1)C(=O)O

EC50 [11]: 1.43 nM
SMILES: C[C@@H](O)[C@H](CO)NC(=O)[C@@H]1CSSC[C@H](NC(=O)[C@@H](Cc2ccccc2)NC[C@]2(O)OC[C@H](O)[C@@H](O)[C@@H]2O)C(=O)N[C@@H](Cc2ccc(O)c([123I])c2)C(=O)N[C@H](Cc2c[nH]c3ccccc23)C(=O)N[C@@H](CCCCN)C(=O)N[C@@H]([C@@H](C)O)C(=O)N1

EC50 [11]: 1.01 nM
SMILES: C[C@@H](O)[C@H](CO)NC(=O)[C@@H]1CSSC[C@H](NC(=O)[C@@H](Cc2ccccc2)NC[C@]2(O)OC[C@H](O)[C@@H](O[C@@H]3O[C@@H](CO)[C@@H](O[C@@H]4O[C@@H](CO)[C@@H](O)[C@H](O)[C@@H]4O)[C@H](O)[C@@H]3O)[C@@H]2O)C(=O)N[C@@H](Cc2ccc(O)c([123I])c2)C(=O)N[C@H](Cc2c[nH]c3ccccc23)C(=O)N[C@@H](CCCCN)C(=O)N[C@@H]([C@@H](C)O)C(=O)N1
